Assay results from paper PMC3653324 (Translational stroke research, 2012).
pIC50: −log10 of the molar value.

How the values were obtained:
P-glycoprotein (MDR1) = experiment: BBB penetration; type: in vitro ADME, canine; settings: dog, MDCK-MDR1
Method in brief: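 MDCK cells transfected with human MDR1 (P-gp) were grown to a confluent monolayer over 4 days. Test compound was added apically, and A→B transport was followed over 60 min; B→A transport was also measured. Compound on each side was quantified by GC/MS. Papp was calculated for both directions, and efflux ratio = Papp B→A/Papp A→B. High BBB potential: Papp A→B ≥3.0×10⁻⁶ cm/s and efflux <3.0.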

H4IIE cells [1] = experiment: CeeTox membrane toxicity; settings: 24 hr, α-GST leakage
H4IIE cells [2] = experiment: CeeTox cell mass; settings: 24 hr
CYP1A2 = biological target: T1, CYP1A2 (Homo sapiens, UniProt P05177); experiment: Cloe Screen Cytochrome P450 Inhibition assay; type: in vitro ADME; settings: for CYP1A2 inhibition classification: classified from IC50
T1 sequence (P05177 1-516): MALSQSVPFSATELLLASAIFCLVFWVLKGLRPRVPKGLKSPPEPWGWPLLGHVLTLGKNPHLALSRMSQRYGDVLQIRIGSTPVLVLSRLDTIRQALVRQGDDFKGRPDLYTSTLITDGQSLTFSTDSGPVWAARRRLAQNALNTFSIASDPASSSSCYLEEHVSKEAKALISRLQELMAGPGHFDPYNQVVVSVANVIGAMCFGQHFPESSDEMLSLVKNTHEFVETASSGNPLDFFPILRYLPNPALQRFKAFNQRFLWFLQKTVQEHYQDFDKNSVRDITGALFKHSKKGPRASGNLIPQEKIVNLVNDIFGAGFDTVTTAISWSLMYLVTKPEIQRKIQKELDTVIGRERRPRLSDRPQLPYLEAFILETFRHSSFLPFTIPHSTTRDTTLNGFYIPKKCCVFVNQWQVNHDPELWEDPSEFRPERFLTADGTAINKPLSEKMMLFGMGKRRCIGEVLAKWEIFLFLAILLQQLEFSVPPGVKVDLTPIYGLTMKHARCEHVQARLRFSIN

H4IIE cells [3] = experiment: CeeTox cellular ATP content; settings: 24 hr
S. typhimurium TA989 = experiment: Ames test for mutagenicity, frame-shift strain; type: cell-based; settings: first TA98 column; for TA98+S9: with S9, up to 10 μM; for TA98−S9: without S9, up to 10 μM
H4IIE cells [4] = type: cell-based; settings: 24 hr
CYP2C9 = CYP2C9 (Homo sapiens, UniProt P11712); experiment: Cloe Screen Cytochrome P450 Inhibition assay; type: in vitro ADME
CYP2C9, sequence (P11712 whole entry): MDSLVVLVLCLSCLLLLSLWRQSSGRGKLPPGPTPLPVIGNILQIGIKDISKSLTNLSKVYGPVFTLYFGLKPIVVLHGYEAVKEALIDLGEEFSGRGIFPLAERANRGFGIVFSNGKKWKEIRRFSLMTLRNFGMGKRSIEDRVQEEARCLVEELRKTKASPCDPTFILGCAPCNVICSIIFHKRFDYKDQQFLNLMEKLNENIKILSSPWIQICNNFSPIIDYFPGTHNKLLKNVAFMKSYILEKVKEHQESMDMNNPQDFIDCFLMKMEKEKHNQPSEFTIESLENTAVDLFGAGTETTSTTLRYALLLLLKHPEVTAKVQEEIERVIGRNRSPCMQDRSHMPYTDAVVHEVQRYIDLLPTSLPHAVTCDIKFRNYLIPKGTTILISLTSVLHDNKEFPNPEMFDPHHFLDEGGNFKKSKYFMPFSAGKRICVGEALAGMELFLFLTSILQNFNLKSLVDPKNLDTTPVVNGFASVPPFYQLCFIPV

Caspase 3 = experiment: CeeTox apoptosis; type: cell-based, rat; settings: H4IIE cells; for Caspase 3 Activity (Index/Dose): dose: dose at which the index was seen; for Caspase 3 Activity (Index/Dose): index: index of RFU
CYP2D6 = CYP2D6 (Homo sapiens, UniProt P10635); experiment: Cloe Screen Cytochrome P450 Inhibition assay; type: in vitro ADME
CYP2D6, sequence (P10635 whole entry): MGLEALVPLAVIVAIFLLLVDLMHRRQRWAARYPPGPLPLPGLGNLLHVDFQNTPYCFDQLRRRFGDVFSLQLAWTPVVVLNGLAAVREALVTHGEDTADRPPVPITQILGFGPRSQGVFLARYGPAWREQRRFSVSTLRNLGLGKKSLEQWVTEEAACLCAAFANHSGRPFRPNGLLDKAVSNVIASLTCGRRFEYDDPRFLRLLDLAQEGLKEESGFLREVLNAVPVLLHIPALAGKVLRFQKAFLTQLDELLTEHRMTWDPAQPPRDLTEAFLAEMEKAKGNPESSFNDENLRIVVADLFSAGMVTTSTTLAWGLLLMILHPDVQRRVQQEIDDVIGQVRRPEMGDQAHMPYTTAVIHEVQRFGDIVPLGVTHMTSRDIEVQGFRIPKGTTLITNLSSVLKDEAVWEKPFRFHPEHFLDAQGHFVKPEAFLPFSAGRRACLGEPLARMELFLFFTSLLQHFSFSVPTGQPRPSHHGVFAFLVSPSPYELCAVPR
Method in brief: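 Run blinded. […] Metabolite formation was monitored by LC-MS/MS. IC50 was calculated from the decrease in metabolite formation relative to vehicle control. Quinidine served as positive control inhibitor.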

CYP3A4 = CYP3A4 (Homo sapiens, UniProt P08684); experiment: Cloe Screen Cytochrome P450 Inhibition assay; type: in vitro ADME
CYP3A4, sequence (P08684 2-503): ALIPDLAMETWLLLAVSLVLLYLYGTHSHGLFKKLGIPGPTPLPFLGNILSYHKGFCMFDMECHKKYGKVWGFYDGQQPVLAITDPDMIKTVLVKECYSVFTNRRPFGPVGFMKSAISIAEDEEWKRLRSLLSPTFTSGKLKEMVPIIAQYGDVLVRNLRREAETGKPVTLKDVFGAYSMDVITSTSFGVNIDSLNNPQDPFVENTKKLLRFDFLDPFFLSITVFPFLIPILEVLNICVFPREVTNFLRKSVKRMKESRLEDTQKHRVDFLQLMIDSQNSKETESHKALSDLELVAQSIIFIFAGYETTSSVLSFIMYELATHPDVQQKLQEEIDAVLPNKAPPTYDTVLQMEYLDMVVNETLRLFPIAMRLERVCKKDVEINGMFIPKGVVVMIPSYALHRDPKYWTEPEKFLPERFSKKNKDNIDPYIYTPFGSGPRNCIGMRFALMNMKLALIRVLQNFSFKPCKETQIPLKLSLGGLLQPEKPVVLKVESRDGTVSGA

CYP2C19 = CYP2C19 (Homo sapiens, UniProt P33261); experiment: Cloe Screen Cytochrome P450 Inhibition assay; type: in vitro ADME
CYP2C19, sequence (P33261 whole entry): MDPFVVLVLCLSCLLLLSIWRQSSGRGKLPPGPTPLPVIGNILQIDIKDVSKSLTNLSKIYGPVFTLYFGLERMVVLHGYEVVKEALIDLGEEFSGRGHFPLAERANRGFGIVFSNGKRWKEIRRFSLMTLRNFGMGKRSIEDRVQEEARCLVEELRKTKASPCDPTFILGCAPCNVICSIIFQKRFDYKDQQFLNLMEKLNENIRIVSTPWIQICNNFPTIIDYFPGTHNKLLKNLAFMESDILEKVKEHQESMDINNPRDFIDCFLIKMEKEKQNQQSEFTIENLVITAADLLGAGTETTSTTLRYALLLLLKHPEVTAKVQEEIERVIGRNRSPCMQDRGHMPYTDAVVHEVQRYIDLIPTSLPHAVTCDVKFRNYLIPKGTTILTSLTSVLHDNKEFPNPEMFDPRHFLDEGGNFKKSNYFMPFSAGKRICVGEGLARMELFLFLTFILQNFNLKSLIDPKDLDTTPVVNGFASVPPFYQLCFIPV

P-glycoprotein (PgP) = experiment: P-glycoprotein; type: cell-based, rat; settings: H4IIE cells, MTT, 24 hr, single exposure concentration (20 or 50 μM), without CSA
[5] = test system: Intracellular glutathione (GSH); experiment: CeeTox intracellular glutathione; settings: H4IIE cells
8-Isoprostane (8-ISO) = experiment: CeeTox lipid peroxidation measured as 8-isoprostane; settings: H4IIE cells, 8-ISO score
H4IIE cells [6] = experiment: CeeTox analysis composite; type: cell-based, rat; settings: for TC50 for all general toxicity measures (range over endpoints): H4IIE cells, 24 hr, range across CeeTox endpoints

Compound	Papp A→B at 60 min (P-glycoprotein (MDR1)) [×10⁻⁶ cm/s]	efflux ratio at 60 min (P-glycoprotein (MDR1))	MemTox TC50 (H4IIE cells [1]) [µM]	Cell Mass TC50 (H4IIE cells [2]) [µM]	pIC50 (CYP1A2)	ATP TC50 (H4IIE cells [3]) [µM]	TA98+S9 (S. typhimurium TA989)	TA98−S9 (S. typhimurium TA989)	MTT TC50 (H4IIE cells [4]) [µM]	pIC50 (CYP2C9)	Caspase 3 Activity (Index/Dose): dose (Caspase 3)	Caspase 3 Activity (Index/Dose): index (Caspase 3)	pIC50 (CYP2D6)	pIC50 (CYP3A4)	pIC50 (CYP2C19)	% Control(Compound) (P-glycoprotein (PgP)) [% Control]	Total GSH TC50 [5] [µM]	Membrane Lipid Peroxidation (8-Isoprostane (8-ISO))	CYP1A2 inhibition classification (CYP1A2)	other results
COc1cc(-c2oc3cc(C)c(C)cc3c(=O)c2O)ccc1O [CSMC-15, 6,7-dimethyl-3,4'-dihydroxy-3'-methoxyflavone]	4.08	0.4	>300	79	< 4.60	78	Negative (Not mutagenic < 10 μM (NEGATIVE))	Negative (Not mutagenic < 10 μM (NEGATIVE))	74	< 5.00	300	1 (0–200 = 1)	< 5.00	< 5.00	< 5.00	70.8	76	0	–	–
CCOc1cc(-c2ccc(O)c(O)c2)nc2ccccc12 [CSMC-16, 4-ethoxy-2-(3,4-dihydroxyphenyl)quinoline]	–	–	>300	215	5.40	162	Negative (Not mutagenic < 10 μM (NEGATIVE))	Negative (Not mutagenic < 10 μM (NEGATIVE))	170	< 5.00	–	–	< 5.00	< 5.00	< 5.00	81.3	243	0	moderate inhibition	–
CC[C@@]1(O)C(=O)OCc2c1cc1n(c2=O)Cc2cc3ccccc3nc2-1 [CAMPTOTHECIN, camptothecin, reference compound]	–	–	>300	3.0	–	5.0	–	–	3.2	–	100	3 (400–600 = 3)	–	–	–	–	5.0	1 (1 = Modest increase with maximum values ≤ 15 pg/mL)	–	MemTox TC50 (μM) (H4IIE cells [1]; listed as camptothecin): not affected; TC50 for all general toxicity measures (range over endpoints) (H4IIE cells [6]): 3.0 to 5.0 µM; Ctox ranking group: probability of in vivo toxic effects (H4IIE cells [6]; per standard CeeTox criteria): high probability (1–20 high probability)
Cc1cc(O)c(C(=O)/C=C/c2ccc(O)c(O)c2)cc1C [CSMC-10, 4',5'-dimethyl-2',3,4-trihydroxychalcone]	–	–	>300	86	5.16	75	Negative (Not mutagenic < 10 μM (NEGATIVE))	Negative (Not mutagenic < 10 μM (NEGATIVE))	83	< 5.00	100	1 (0–200 = 1)	< 5.00	< 5.00	< 5.00	73.4	144	2 (2 = Concentration related increase with maximum values ≥ 15 pg/mL)	moderate inhibition	–
C=C(C)[C@H]1Cc2c(ccc3c2O[C@@H]2COc4cc(OC)c(OC)cc4[C@@H]2C3=O)O1 [ROTENONE, rotenone, reference compound]	–	–	3.88	0.09	–	0.05	–	–	0.19	–	–	–	–	–	–	–	0.03	2 (2 = Concentration related increase with maximum values ≥ 15 pg/mL)	–	TC50 for all general toxicity measures (range over endpoints) (H4IIE cells [6]): 0.05 to 3.88 µM
O=c1cc(-c2cc(O)c(O)c(O)c2)oc2ccccc12 [CSMC-19, 3',4',5'-trihydroxyflavone]	105	0.01	>300	>300	< 4.60	256	Negative (Not mutagenic < 10 μM (NEGATIVE))	Negative (Not mutagenic < 10 μM (NEGATIVE))	>300	< 5.00	300	1 (0–200 = 1)	< 5.00	< 5.00	< 5.00	88.4	>300	2 (2 = Concentration related increase with maximum values ≥ 15 pg/mL)	–	–
COc1cc(-c2ccc(O)c(O)c2)nc2ccccc12 [CSMC-12, 4-methoxy-2-(3,4-dihydroxyphenyl)quinoline]	–	–	>300	208	5.43	223	Negative (Not mutagenic < 10 μM (NEGATIVE))	Negative (Not mutagenic < 10 μM (NEGATIVE))	293	< 5.00	–	–	< 5.00	< 5.00	< 5.00	85.9	>300	1 (1 = Modest increase with maximum values ≤ 15 pg/mL)	moderate inhibition	–
CCc1ccc2oc(-c3ccc(O)c(O)c3)c(O)c(=O)c2c1 [CSMC-9, 6-ethyl-3,3',4'-trihydroxy flavone]	40.9	0.19	>300	82	4.94	80	Negative (Not mutagenic < 10 μM (NEGATIVE))	Negative (Not mutagenic < 10 μM (NEGATIVE))	81	< 5.00	300	1 (0–200 = 1)	< 5.00	< 5.00	< 5.00	97.0	149	0	–	–
Cc1ccc2oc(-c3ccc(O)c(O)c3)c(O)c(=O)c2c1 [CSMC-11, 6-methyl-3,3',4'-trihydroxy flavone]	6.67	0.12	>300	>300	< 4.60	52	Negative (Not mutagenic < 10 μM (NEGATIVE))	Negative (Not mutagenic < 10 μM (NEGATIVE))	>300	< 5.00	300	1 (0–200 = 1)	< 5.00	< 5.00	< 5.00	80.3	>300	0	–	–
CC(C)Oc1cc(-c2ccc(O)c(O)c2)nc2ccccc12 [CSMC-17, 4-isopropoxy-2-(3,4-dihydroxyphenyl)quinoline]	–	–	>300	241	5.13	217	Negative (Not mutagenic < 10 μM (NEGATIVE))	Negative (Not mutagenic < 10 μM (NEGATIVE))	298	< 5.00	–	–	< 5.00	< 5.00	< 5.00	80.8	295	0	moderate inhibition	–
